From ChEMBL document CHEMBL3352255, “Tailor-made fluorescent trilobolide to study its biological relevance” (J Med Chem, 2014)
Activity calls are given as the source filed them. The rule behind the calls is not given here.

What was measured:
[1] = test system: U2OS; test: Cytotoxicity against human U2OS cells after 72 hrs by WST-1 assay; assay type: functional, cell-based
Outline: (§1)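 Dark cytotoxicity (no light exposure) by WST-1 tetrazolium-to-formazan conversion reflecting metabolic activity; compounds tested at concentrations up to 50 μM for 24, 48 or 72 h; IC50 taken as concentration giving 50% inhibition of cell viability.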

[2] = species on record: Rattus norvegicus; test: Induction of LPS-induced NO production in rat peritoneal cells after 24 hrs using DAR-2 probe by fluorescence assay; assay type: functional, cell-based
[3] = test system: MCF7; test: Cytotoxicity against human MCF7 cells after 24 hrs by WST-1 assay; assay type: functional, cell-based; conditions: MCF7, 24 h; outline: as §1
[4] = test system: PC-3; test: Induction of mitochondria fragmentation in human PC3 cells at 1 uM after 10 to 40 mins by fluorescence microscopy; assay type: functional, cell-based
Outline: (§2)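 Live cells were treated with 1 μM Bodipy conjugates for at least 40 min and then co-stained with MitoTracker Red FM (100 nM, 10 min). Imaging by fluorescence microscopy assessed colocalisation with the green signal and the state of the mitochondrial network.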

[5] = test system: U2OS; test: Cellular uptake in human U2OS cells at 1 uM after 10 to 20 mins by fluorescence microscopy; assay type: ADME, cell-based
Outline: (§3)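 Uptake into living cells was followed by fluorescence microscopy at 10, 20 and 40 min and at 1, 3, 5 and 24 h. Green-emitting Bodipy conjugates were given at 1 μM. A Bodipy dye-only stain served as control for dye-driven localisation.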

[6] = test system: C2C12; test: Cytotoxicity against mouse C2C12 cells after 24 hrs by WST-1 assay; assay type: functional, cell-based; conditions: C2C12, 24 h; outline: as §1
[7] = Cytotoxicity against human PC3 cells after 48 hrs by WST-1 assay; assay type: functional, cell-based; conditions: PC-3, 48 h; outline: as §1
[8] = Cellular uptake in human MIAPaCa2 cells at 1 uM after 20 mins by fluorescence microscopy; assay type: ADME, cell-based; conditions: mia paca-2, 20 min; outline: as §3
[9] = Cellular uptake in Endoplasmic reticulum of human PC3 cells at 1 uM after 1 hr by fluorescence microscopy; assay type: ADME, cell-based; conditions: pc-3, 1 h
Outline: (§4)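 Live-cell fluorescence microscopy of cells exposed to Bodipy-labelled conjugates at 1 μM for 1 h. ER was co-stained with ER-Tracker Blue-White DPX (100 nM, 20 min) to check colocalisation. A Bodipy dye-only stain served as control.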

[10] = Cytotoxicity against rat peritoneal cells assessed as reduction in cell viability at 40 uM after 24 hrs by WST-1 assay; assay type: cell-based
[11] = test system: LNCaP; test: Cytotoxicity against human LNCAP cells after 24 hrs by WST-1 assay; assay type: functional, cell-based; outline: as §1
[12] = Cellular uptake in mitochondria of human PC3 cells at 1 uM after 10 to 40 mins by fluorescence microscopy; assay type: ADME; conditions: pc-3, 1 µM; outline: as §2
[13] = test system: C2C12; test: Cellular uptake in mouse C2C12 cells at 1 uM after 20 mins by fluorescence microscopy; assay type: ADME, cell-based; conditions: c2c12, 20 min; outline: as §3
[14] = Cellular uptake in human MIAPaCa2 cells at 1 uM after 40 mins to 24 hrs by fluorescence microscopy; assay type: ADME, cell-based; conditions: mia paca-2, 1 µM; outline: as §3
[15] = test system: U2OS; test: Cellular uptake in human U2OS cells at 1 uM after 20 mins by fluorescence microscopy; assay type: ADME, cell-based; outline: as §3
[16] = test system: MCF7; test: Cytotoxicity against human MCF7 cells after 48 hrs by WST-1 assay; assay type: functional, cell-based; conditions: MCF7, 48 h; outline: as §1
[17] = Cellular uptake in Endoplasmic reticulum of human LNCAP cells at 1 uM after 1 hr by fluorescence microscopy; assay type: ADME, cell-based; outline: as §4
[18] = test system: PC-3; test: Induction of LPS-induced NO production in human PC3 cells at 40 uM after 24 hrs using DAR-2 probe by fluorescence assay; assay type: functional, cell-based
Outline: (§5)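 NO in living cells (PC-3, LNCaP, MCF-7, U-2 OS) was imaged by fluorescence microscopy with the NO-specific red-emitting probe DAR-2 after compound stimulation.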

[19] = test system: LNCaP; test: Induction of LPS-induced NO production in human LNCAP cells at 40 uM after 24 hrs using DAR-2 probe by fluorescence assay; assay type: functional, cell-based; outline: as §5
[20] = test system: U2OS; test: Cellular uptake in human U2OS cells at 1 uM after 45 to 60 mins by fluorescence microscopy; assay type: ADME, cell-based; outline: as §3
[21] = test system: U2OS; test: Cytotoxicity against human U2OS cells after 24 hrs by WST-1 assay; assay type: functional, cell-based; outline: as §1
[22] = Cytotoxicity against human MIAPaCa2 cells after 24 hrs by WST-1 assay; assay type: functional, cell-based; conditions: MIA PaCa-2, 24 h; outline: as §1
[23] = test system: U2OS; test: Cytotoxicity against human U2OS cells after 48 hrs by WST-1 assay; assay type: functional, cell-based; outline: as §1
[24] = test system: U2OS; test: Induction of LPS-induced NO production in human U2OS cells at 40 uM after 24 hrs using DAR-2 probe by fluorescence assay; assay type: functional, cell-based; outline: as §5
[25] = test system: LNCaP; test: Cytotoxicity against human LNCAP cells after 48 hrs by WST-1 assay; assay type: functional, cell-based; outline: as §1
[26] = test system: C2C12; test: Cytotoxicity against mouse C2C12 cells after 72 hrs by WST-1 assay; assay type: functional, cell-based; conditions: C2C12, 72 h; outline: as §1
[27] = Cellular uptake in human PC3 cells at 1 uM after 40 mins to 24 hrs by fluorescence microscopy; assay type: ADME, cell-based; conditions: pc-3, 1 µM; outline: as §3
[28] = test system: LNCaP; test: Cellular uptake in human LNCAP cells at 1 uM after 40 mins to 24 hrs by fluorescence microscopy; assay type: ADME, cell-based; outline: as §3
[29] = test system: HT-29; test: Cytotoxicity against human HT-29 cells after 72 hrs by WST-1 assay; assay type: functional, cell-based; conditions: HT-29, 72 h; outline: as §1
[30] = Cellular uptake in human PC3 cells at 1 uM after 20 mins by fluorescence microscopy; assay type: ADME, cell-based; conditions: pc-3, 20 min; outline: as §3
[31] = test system: LNCaP; test: Cellular uptake in human LNCAP cells at 1 uM after 20 mins by fluorescence microscopy; assay type: ADME, cell-based; outline: as §3
[32] = test system: MCF7; test: Induction of LPS-induced NO production in human MCF7 cells at 40 uM after 24 hrs using DAR-2 probe by fluorescence assay; assay type: functional, cell-based; outline: as §5
[33] = Cytotoxicity against human PC3 cells after 72 hrs by WST-1 assay; assay type: functional, cell-based; conditions: PC-3, 72 h; outline: as §1
[34] = test system: U2OS; test: Induction of mitochondria fragmentation in human U2OS cells at 1 uM after 10 to 40 mins by fluorescence microscopy; assay type: functional, cell-based; outline: as §2
[35] = test system: U2OS; test: Induction of ER stress in Endoplasmic reticulum of human U2OS cells assessed as small vesicle formation from ER network at 1 uM after 3 to 5 hrs by fluorescence microscopy; assay type: functional, cell-based
Outline: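 U-2 OS live cells were incubated with conjugates at 1 μM for 1, 3 and 5 h. Fluorescence microscopy was used to score small vesicles or pouches budding from the ER network.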

[36] = species on record: Rattus norvegicus; test: Induction of LPS-induced NO production in rat peritoneal cells at 1 to 10 uM after 24 hrs using DAR-2 probe by fluorescence assay; assay type: functional, cell-based
Outline: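 Rat peritoneal cells were treated with conjugates at 0.01–100.0 μM for 24 h. NO production was compared with untreated cells. LPS (100 pg·mL−1) and trilobolide (0.1 μM) were included as references. Data are mean ± SEM of three independent experiments, n = 6.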

[37] = test system: U2OS; test: Cellular uptake in human U2OS cells at 2 uM after 0.5 to 24 hrs by fluorescence microscopy; assay type: ADME, cell-based
Outline: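 U-2 OS live cells were imaged by fluorescence microscopy across a range of conjugate concentrations and time points from 0.5 to 24 h. The intracellular signal plateau was then assessed.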

[38] = Cellular uptake in mitochondria of human U2OS cells at 1 uM after 10 to 40 mins by fluorescence microscopy; assay type: ADME; outline: as §2
[39] = Cytotoxicity against human PC3 cells after 24 hrs by WST-1 assay; assay type: functional, cell-based; conditions: PC-3, 24 h; outline: as §1
[40] = test system: HT-29; test: Cytotoxicity against human HT-29 cells after 48 hrs by WST-1 assay; assay type: functional, cell-based; conditions: HT-29, 48 h; outline: as §1

| SMILES | IC50 [1] | Activity [2] | IC50 [3] | Activity [4] | Drug uptake [5] | IC50 [6] | IC50 [7] | Drug uptake [8] | Drug uptake [9] | Activity [10] | IC50 [11] | Drug uptake [12] | Drug uptake [13] | Drug uptake [14] | Drug uptake [15] | IC50 [16] | Drug uptake [17] | Activity [18] | Activity [19] | Drug uptake [20] | further results |
| --- | --- | --- | --- | --- | --- | --- | --- | --- | --- | --- | --- | --- | --- | --- | --- | --- | --- | --- | --- | --- | --- |
| C/C=C(/C)C(=O)O[C@@H]1C[C@H]2C(=C1C)[C@@H]1OC(=O)[C@@](C)(O)[C@@]1(O)[C@@H](OC(=O)CCCCn1cc(COc3ccc(C4=C5C=CC=[N+]5[B-](F)(F)n5cccc54)cc3)nn1)C[C@]2(C)OC(C)=O | 9.1 µM | Dose-dependent effect | > 50 µM | Active | Active | > 50 µM | 4.6 µM | Active | Active | 20% | 12.7 µM | Not Active | Active | Active | Active | 12.8 µM | Active | Active | Active | Not Active | IC50 [21]: 25.6 µM; IC50 [22]: > 50 µM; IC50 [23]: 13.2 µM; Activity [24]: Active; IC50 [25]: 9.7 µM; IC50 [26]: 15.1 µM; Drug uptake [27]: Active; Drug uptake [28]: Active; IC50 [29]: > 50 µM; Drug uptake [30]: Active; Drug uptake [31]: Active; Activity [32]: Active; IC50 [33]: 3.8 µM; Activity [34]: Active; Activity [35]: Active; Activity [36]: Active; Drug uptake [37]: Active; Drug uptake [38]: Not Active; IC50 [39]: 4.2 µM; IC50 [40]: > 50 µM |
| C/C=C(/C)C(=O)O[C@@H]1C[C@H]2C(=C1C)[C@@H]1OC(=O)[C@@](C)(O)[C@@]1(O)[C@@H](OC(=O)CCOCCOCCOCCOCCn1cc(COc3ccc(C4=C5C=CC=[N+]5[B-](F)(F)n5cccc54)cc3)nn1)C[C@]2(C)OC(C)=O | 9.1 µM | Dose-dependent effect | 7.4 µM | Active | Active | 8 µM | 3.1 µM | Active | Active | Non-toxic | 7.4 µM | Not Active | Active | Active | Active | 6.3 µM | Active | Active | Active | Not Active | IC50 [21]: > 50 µM; IC50 [22]: > 50 µM; IC50 [23]: 5.4 µM; Activity [24]: Active; IC50 [25]: 0.4 µM; IC50 [26]: 14.3 µM; Drug uptake [27]: Active; Drug uptake [28]: Active; IC50 [29]: > 50 µM; Drug uptake [30]: Active; Drug uptake [31]: Active; Activity [32]: Active; IC50 [33]: 4.1 µM; Activity [34]: Active; Activity [35]: Active; Activity [36]: Active; Drug uptake [37]: Active; Drug uptake [38]: Not Active; IC50 [39]: 2.5 µM; IC50 [40]: 14.2 µM |
